Experimental data reported in ChEMBL document CHEMBL5154639, “Anti-schistosomal activities of quinoxaline-containing compounds: From hit identification to lead optimisation” (Eur J Med Chem, 2021).
Calls of active or inactive are those of the source.

Experiments:
Schistosoma mansoni [1] = test: Antischistosomal activity against adult stage of Schistosoma mansoni assessed as cessation of worm motility at 6.25 to 12.5 uM measured after 72 hrs; format: functional, organism-based; conditions: dose 6.25-12.5 µM
Outline: (§1)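 7-week adult worm pairs, 1–3 pairs per well in duplicate, in DMEM with 10% FCS, L-glutamine and antibiotics, incubated 72 h at 37°C, 5% CO2. Concentrations were 0.78–50 µM in 0.5% DMSO, with some titrations at 0.0095–10 or 0.0095–5 µM. Controls were 0.5% DMSO and praziquantel 10 µM. Motility was measured by digital image analysis, and eggs were collected, formalin-fixed and counted.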

Schistosoma mansoni [2] = test: Antischistosomal activity against adult stage of Schistosoma mansoni assessed as inhibition of in vitro laid eggs production at 12.5 uM measured after 72 hrs; format: functional, organism-based; outline: as §1
Schistosoma mansoni [3] = test: Antischistosomal activity against adult stage of Schistosoma mansoni assessed as absence of body/gut movement, plate detachment and severe damage to the tegument at 25 to 50 uM measured after 72 hrs; format: functional, organism-based; conditions: dose 25-50 µM; outline: as §1
Schistosoma japonicum [4] = test: Antischistosomal activity against adult stage of Schistosoma japonicum assessed as inhibition of parasite motility at 100 nM measured after 24 to 72 hrs by microscopic method; format: functional, organism-based; conditions: time 24-72 hrs
Outline: (§2)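 Adult males (Egyptian isolate for S. haematobium, hamster-derived; Philippine isolate for S. japonicum, mouse-derived), about 5 per well in Basch 169 medium with antibiotics and 4% FBS, acclimated overnight at 37°C, 5% CO2. Compound added at 100 nM final in DMSO. Shape, density and motility scored by microscope with constrained descriptors at 5, 24, 48 and 72 h. Triplicate, sometimes duplicate.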

Schistosoma haematobium = test: Antischistosomal activity against Schistosoma haematobium assessed as inhibition of parasite movement at 100 nM measured after 24 to 72 hrs by microscopic method; format: functional, organism-based; conditions: time 24-72 hrs; outline: as §2
Schistosoma japonicum [5] = test: Antischistosomal activity against adult stage of Schistosoma japonicum assessed as parasite death at 100 nM measured after 72 hrs by microscopic method; format: functional, organism-based; outline: as §2
Schistosoma mansoni [6] = test: Antischistosomal activity against Schistosoma mansoni Puerto-Rican schistosomula assessed as inhibition of parasite motility at 50 uM measured after 72 hrs; format: functional, organism-based
Outline: (§3)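 Mechanically transformed schistosomula, 120 per well, incubated with compound at 37°C, 5% CO2 for 72 h, at single concentrations (10, 50 µM) or two-fold titrations (0.313–10 µM). Controls were auranofin 10 µM and 0.625% DMSO. Motility and phenotype were scored by automated high-content imaging, and EC50 was taken from two or three replicate titrations.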

Schistosoma japonicum [7] = test: Antischistosomal activity against adult stage of Schistosoma japonicum assessed as inhibition of parasite motility at 100 nM measured after 48 hrs by microscopic method; format: functional, organism-based; outline: as §2
Schistosoma mansoni [8] = test: Antischistosomal activity against adult stage of Schistosoma mansoni assessed as cessation of worm motility at 3.15 uM measured after 72 hrs; format: functional; outline: as §1
Schistosoma mansoni [9] = test: Antischistosomal activity against adult stage of Schistosoma mansoni assessed as inhibition of oviposition at 0.0024 to 10 uM measured after 72 hrs; format: functional, organism-based; conditions: dose 0.0095-10 µM, in the assay text read “0.0095 to 10 uM” for “0.0024 to 10 uM”; outline: as §1
Schistosoma mansoni [10] = test: Antischistosomal activity against adult stage of Schistosoma mansoni assessed as cessation of worm motility at 0.0095 to 10 uM measured after 72 hrs; format: functional, organism-based; conditions: dose 0.0095-10 µM; outline: as §1
Schistosoma mansoni [11] = test: Antischistosomal activity against adult stage of Schistosoma mansoni assessed as inhibition of oviposition at 0.0095 to 10 uM measured after 72 hrs; format: functional, organism-based; conditions: dose 0.0095-10 µM; outline: as §1
Schistosoma mansoni [12] = test: Antischistosomal activity against juvenile stage of Schistosoma mansoni assessed as parasite death at 1.25 to 10 uM measured after 72 hrs by PI staining based analysis; format: functional, organism-based; conditions: dose 1.25-10 µM
Outline: (§4)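 Juvenile worms, 20–25 per well, exposed to 10–0.156 µM for 72 h at 37°C, 5% CO2. Controls were 1.25% DMSO, and PZQ and AUR at 15 µM. Motility and phenotype were scored on an adapted WHO-TDR 0–4 scale. Viability was measured by 15 min staining with 2 µg/ml propidium iodide, imaged, and reported as the percentage of PI-positive worms per well.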

Schistosoma mansoni [13] = test: Antischistosomal activity against juvenile stage of Schistosoma mansoni assessed as increased granularity with reduced movement at 0.156 uM measured after 72 hrs by PI staining based analysis; format: functional, organism-based; outline: as §4
[14] = Genotoxicity against human TK6 cells assessed as induction of DNA damage by measuring nuclear p53 content at 0.5 to 4 uM measured after 24 hrs; format: toxicity, cell-based; conditions: tk6, 24 h, dose 0.5-4 µM
Outline: (§5)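 TK6 cells, about 2×10^5/ml in RPMI with 10% horse serum, treated 24 h without recovery at 0.5, 2 and 4 µM. Controls were 1% DMSO, MMS 45.4 µM and carbendazim 8.4 µM. Cells were fixed, permeabilized and stained for γH2AX, p53 and DRAQ5, then imaged by flow cytometry. Micronuclei were scored by neural network as %MNi in mononucleated cells. Biomarkers were expressed as fold change, with 1.5-fold as cut-off. Three experiments.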

[15] = Genotoxicity against human TK6 cells assessed as induction of DNA damage by measuring gammaH2AX level at 0.5 to 4 uM measured after 24 hrs; format: toxicity, cell-based; conditions: tk6, 24 h, dose 0.5-4 µM; outline: as §5
[16] = Genotoxicity against human TK6 cells assessed as […] in micronuclei formation at 0.5 to 2 uM measured after 24 hrs; format: toxicity, cell-based; conditions: tk6, 24 h, dose 0.5-2 µM; outline: as §5
TK6 [17] = test: Induction of cell cycle arrest in human TK6 cells assessed as accumulation of cells at G2/M phase at 2 to 4 uM; format: toxicity, cell-based; conditions: tk6, 4 µM, dose 2-4 µM
Schistosoma mansoni [18] = test: Antischistosomal activity against Schistosoma mansoni assessed as inhibition of miracidial to sporocyst transformation measured after 48 hrs; format: functional, organism-based; conditions: dose 0.5-5 µM, DDE = dose-dependent effect
Outline: (§6)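 Miracidia hatched from eggs by light exposure in artificial river water, then washed in CBSS. Set up in CBSS with compound, usually 0.5, 2, 5, 10 and 50 µM, in duplicate, with 1% DMSO as negative control. After 48 h at 26°C, dead, fully transformed and partially transformed larvae were counted.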

[19] = Drug uptake in cytoplasm of human TK6 cells by fluorescence based analysis; format: ADME, subcellular
Outline: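 Compound autofluorescence was recorded alongside γH2AX and p53 during imaging flow cytometry of TK6 cells treated for 24 h at 0.5–4 µM and fixed with lysis solution.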

TK6 [20] = test: Cytotoxicity against human TK6 cells assessed as increase in mitotic arrest at 4 uM measured after 24 hrs; format: toxicity, cell-based; conditions: tk6, 24 h
Schistosoma mansoni [21] = test: Antischistosomal activity against Schistosoma mansoni assessed as parasite death at 10 to 50 uM measured after 48 hrs; format: functional, organism-based; conditions: dose 10-50 µM; outline: as §6
[22] = Genotoxicity against human TK6 cells assessed as […] in micronuclei formation at 4 uM measured after 24 hrs; format: toxicity, cell-based; conditions: tk6, 24 h; outline: as §5
[23] = Cytotoxicity against human HepG2 cells assessed as reduction in cell viability incubated for 24 hrs by MTT assay; format: toxicity, cell-based
Outline: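 HepG2 seeded at 2×10^4 cells/well, then after 24 h exposed to 1–200 µM (seven concentrations) for 24 h at 37°C. Controls were 1.25% DMSO and 1% Triton X-100. MTT absorbance was read at 570 nm. Triplicates in three experiments; CC50 by non-linear regression of normalized log-dose curves.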

Schistosoma mansoni [24] = test: Antischistosomal activity against adult stage of Schistosoma mansoni assessed as inhibition of parasite motility measured after 72 hrs; format: functional, organism-based; outline: as §1
[25] = Selectivity index, ratio of CC50 for human HepG2 cells measured after 72 hrs to EC50 for antischistosomal activity against Schistosoma mansoni Puerto-Rican schistosomula measured after 72 hrs; format: toxicity; conditions: read-out: Ratio CC50/EC50
[26] = Cytotoxicity against human HepG2 cells assessed as reduction in cell viability incubated for 72 hrs by MTT assay; format: toxicity, cell-based
Schistosoma mansoni [27] = test: Antischistosomal activity against Schistosoma mansoni Puerto-Rican schistosomula assessed as phenotypic changes measured after 72 hrs; format: functional, organism-based; outline: as §3
Schistosoma mansoni [28] = test: Antischistosomal activity against Schistosoma mansoni Puerto-Rican schistosomula assessed as inhibition of parasite motility measured after 72 hrs; format: functional, organism-based; outline: as §3
[29] = Selectivity index, ratio of CC50 for human HepG2 cells measured after 72 hrs to EC50 for antischistosomal activity against adult stage of Schistosoma mansoni measured after 72 hrs; format: toxicity; conditions: read-out: Ratio CC50/EC50

Cc1ccc(Nc2nc3ccccc3nc2Nc2ccc(C)c(C)c2)cc1C
Activity (Schistosoma mansoni [1]): Active

c1ccc(/N=c2\sc3ccccc3s\c2=N\c2ccccc2)cc1
Activity (Schistosoma mansoni [2]): Active | Activity (Schistosoma mansoni [3]): Active

O=[N+]([O-])c1ccc2nc(Nc3ccc(C(F)(F)F)cc3)c(Nc3ccc(C(F)(F)F)cc3)nc2c1
Activity (Schistosoma japonicum [4]): Active | Activity (Schistosoma haematobium): Active | Activity (Schistosoma japonicum [5]): Active

COC(=O)c1ccc(Nc2nc3ccc([N+](=O)[O-])cc3nc2Nc2ccc(C(=O)OC)cc2)cc1
Activity (Schistosoma mansoni [1]): Active

Clc1ccc(Nc2nc3ccc(N4CCCC4)cc3nc2Nc2ccc(Cl)c(Cl)c2)cc1Cl
Activity (Schistosoma mansoni [6]): Active

O=[N+]([O-])c1ccc2nc(Nc3cccc(C(F)(F)F)c3)c(Nc3cccc(C(F)(F)F)c3)nc2c1
Activity (Schistosoma japonicum [7]): Active | Activity (Schistosoma haematobium): Active

FC(F)(F)c1cccc(Nc2nc3ccccc3nc2Nc2cccc(C(F)(F)F)c2)c1
Activity (Schistosoma mansoni [8]): 100% | Activity (Schistosoma mansoni [1]): Active

O=[N+]([O-])c1ccc2nc(Nc3cccc(Cl)c3)c(Nc3cccc(Cl)c3)nc2c1
Activity (Schistosoma japonicum [7]): Active

O=[N+]([O-])c1ccc2nc(Nc3cc(F)cc(C(F)(F)F)c3)c(Nc3cc(F)cc(C(F)(F)F)c3)nc2c1
Activity (Schistosoma mansoni [9]): Active

O=[N+]([O-])c1ccc2nc(Nc3ccc(Cl)cc3)c(Nc3ccc(Cl)cc3)nc2c1
Activity (Schistosoma japonicum [7]): Active

O=[N+]([O-])c1ccc2nc(Nc3cc(C(F)(F)F)ccc3F)c(Nc3cc(C(F)(F)F)ccc3F)nc2c1
Activity (Schistosoma japonicum [4]): Active | Activity (Schistosoma mansoni [9]): Active | Activity (Schistosoma haematobium): Active | Activity (Schistosoma japonicum [5]): Active

Cc1cccc(Nc2nc3ccc([N+](=O)[O-])cc3nc2Nc2cccc(C)c2)c1
Activity (Schistosoma mansoni [1]): Active

O=C(C1CCCCC1)N1CC(=O)N2CCc3ccccc3C2C1 (stereo not drawn)
Activity (Schistosoma mansoni [10]): Active | Activity (Schistosoma mansoni [11]): Active | Activity (Schistosoma mansoni [9]): Active

O=[N+]([O-])c1ccc2nc(Nc3ccc(Cl)c(Cl)c3)c(Nc3ccc(Cl)c(Cl)c3)nc2c1
Activity (Schistosoma mansoni [12]): Active | Activity (Schistosoma japonicum [7]): Active | Activity (Schistosoma mansoni [13]): Active | Activity (Schistosoma mansoni [10]): Active | Activity [14]: Non-Toxic | Activity (Schistosoma mansoni [11]): Active | Activity [15]: Non-Toxic | Activity (Schistosoma mansoni [9]): Active | Activity [16]: Non-Toxic | Activity (Schistosoma mansoni [1]): Active | Activity (TK6 [17]): Toxic | Activity (Schistosoma mansoni [18]): Dde | Drug uptake [19]: Active | Activity (TK6 [20]): Toxic | Activity (Schistosoma mansoni [21]): Active | Activity [22]: Toxic

O=[N+]([O-])c1ccc2nc(Nc3ccccc3)c(Nc3ccccc3)nc2c1
Activity (Schistosoma mansoni [8]): 100% | Activity (Schistosoma mansoni [1]): Active

Brc1ccc(Nc2nc3ccccc3nc2Nc2ccc(Br)cc2)cc1
CC50 at 24 h [23]: 7.12 µM | EC50 (Schistosoma mansoni [24]): 0.162 µM | selectivity ratio at 72 h [25]: 1.9 | CC50 at 72 h [26]: 4.64 µM | EC50 (Schistosoma mansoni [27]): 3.67 µM | EC50 (Schistosoma mansoni [28]): 1.21 µM | selectivity ratio at 72 h [29]: 28.6
